From ChEMBL document CHEMBL4411269, “Required Immunoproteasome Subunit Inhibition Profile for Anti-Inflammatory Efficacy and Clinical Candidate KZR-616 ((2 S,3 R)- N-(( S)-3-(Cyclopent-1-en-1-yl)-1-(( R)-2-methyloxiran-2-yl)-1-oxopropan-2-yl)-3-hydroxy-3-(4-methoxyphenyl)-2-(( S)-2-(2-morpholinoacetamido)propanamido)propenamide)” (J Med Chem, 2018) come the findings set out here.

≈ marks a conversion by molar mass, not a printed value. Calls of active or inactive are those of the source. The calls are words filed in the database; no cut-off is given here. Some results are limits rather than exact numbers.

Data set [1] concerns the target T1, Proteasome subunit beta type-5 (Mus musculus, UniProt O55234).
T1 sequence (O55234 whole entry): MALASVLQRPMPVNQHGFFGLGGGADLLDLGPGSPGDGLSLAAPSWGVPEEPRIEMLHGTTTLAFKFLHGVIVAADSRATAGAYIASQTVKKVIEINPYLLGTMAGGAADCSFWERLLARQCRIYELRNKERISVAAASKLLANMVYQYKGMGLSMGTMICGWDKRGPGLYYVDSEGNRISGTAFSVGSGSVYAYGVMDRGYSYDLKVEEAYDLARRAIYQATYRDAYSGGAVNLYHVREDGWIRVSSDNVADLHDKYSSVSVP
The experiment in a line: Inhibition of 20S proteosome beta 5 in mouse A20 cells by ELISA. The class given is cell-based.

Data set [2] concerns the target T2, Proteasome subunit beta type-10 (Mus musculus, UniProt O35955).
T2 sequence (O35955 whole entry): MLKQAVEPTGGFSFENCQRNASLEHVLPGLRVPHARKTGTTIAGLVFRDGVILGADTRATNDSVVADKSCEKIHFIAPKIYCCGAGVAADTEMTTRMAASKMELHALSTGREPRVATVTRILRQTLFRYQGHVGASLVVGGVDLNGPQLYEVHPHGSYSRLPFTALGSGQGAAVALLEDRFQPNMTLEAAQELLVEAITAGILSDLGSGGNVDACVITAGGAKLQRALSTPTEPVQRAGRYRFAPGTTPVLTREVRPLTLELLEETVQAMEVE
Briefly: Inhibition of MECL1 in mouse A20 cells by ELISA. Format: cell-based. A digest of the protocol:
(§1)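 Mouse A20 B-cell lymphoma cell lysate (1 mg/mL, hypotonic 20 mM Tris pH 8, 5 mM EDTA) treated with serially diluted compound for 1 h at 25 °C. Then 5 μM biotinylated active-site probe for 2 h at 25 °C, guanidine denaturation and streptavidin bead capture. Subunit-specific antibody and HRP chemiluminescence, signal normalized to protein, IC50 from percent activity versus DMSO controls.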
A general note: ELISA stands for enzyme-linked immunosorbent assay.

For data set [3], the target named is T3, Proteasome subunit beta type-9 (Mus musculus, UniProt P28076).
T3 sequence (P28076 whole entry): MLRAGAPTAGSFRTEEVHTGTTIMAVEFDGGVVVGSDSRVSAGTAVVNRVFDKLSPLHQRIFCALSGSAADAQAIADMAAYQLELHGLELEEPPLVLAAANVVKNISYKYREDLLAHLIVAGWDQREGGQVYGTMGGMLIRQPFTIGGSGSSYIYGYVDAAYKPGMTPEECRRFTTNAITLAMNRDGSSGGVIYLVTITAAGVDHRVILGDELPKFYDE
The experiment in a line: Inhibition of LMP2 in mouse A20 cells by ELISA. Format: cell-based. A digest of the protocol:
as §1

The target in data set [4] is T4, Proteasome Macropain subunit MB1 (Homo sapiens, UniProt P28074).
T4 sequence (P28074 whole entry): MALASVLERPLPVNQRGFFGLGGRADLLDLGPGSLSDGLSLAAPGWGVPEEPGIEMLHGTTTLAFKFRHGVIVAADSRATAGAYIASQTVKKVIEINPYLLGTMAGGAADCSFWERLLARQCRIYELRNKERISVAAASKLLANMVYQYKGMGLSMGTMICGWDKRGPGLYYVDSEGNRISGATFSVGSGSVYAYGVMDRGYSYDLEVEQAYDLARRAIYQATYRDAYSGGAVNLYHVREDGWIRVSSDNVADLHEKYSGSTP
The experiment in a line: Inhibition of 20S proteosome beta 5 in human MOLT4 cells by ELISA. Format: cell-based.

Data set [5] deals with PBMC. Briefly: Antiinflammatory activity in human PBMC assessed as reduction in LPS-stimulated p40 subunit of […] expression at 250 nM preincubated for 1 hr followed by LPS stimulation measured after 24 hrs by ELISA. Format: functional, cell-based. A digest of the protocol:
(§2)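 Cryopreserved healthy-donor PBMC in RPMI 1640 with 5% heat-inactivated FBS, 250 000 cells/well. Compound (0.1% DMSO final) for 1 h at 37 °C, 5% CO2, then 4 washes with medium. Stimulated with 1 μg/mL LPS for 24 h; supernatant TNFα, IL-6 and IL-12/23p40 by electrochemiluminescent immunoassay. Mean level relative to DMSO controls, n = 6.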

The nature of data set [6]: Solubility of the compound in phosphate buffer at pH 7.2 at 10 mg/ml after 24 hrs by HPLC-UV method. Format: physicochemical. A digest of the protocol:
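Compound shaken at a target 10 mg/mL in 50 mM potassium phosphate buffer for 24 h at 25 °C, then centrifuged at 15 000 rpm for 15 min. Supernatant diluted 100-fold in DMSO and quantified by HPLC-UV (220/254/280 nm) against a three-level DMSO standard curve, in duplicate.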

The target of data set [7] is T5, Proteasome subunit beta type-10 (Homo sapiens, UniProt P40306).
T5 sequence (P40306 whole entry): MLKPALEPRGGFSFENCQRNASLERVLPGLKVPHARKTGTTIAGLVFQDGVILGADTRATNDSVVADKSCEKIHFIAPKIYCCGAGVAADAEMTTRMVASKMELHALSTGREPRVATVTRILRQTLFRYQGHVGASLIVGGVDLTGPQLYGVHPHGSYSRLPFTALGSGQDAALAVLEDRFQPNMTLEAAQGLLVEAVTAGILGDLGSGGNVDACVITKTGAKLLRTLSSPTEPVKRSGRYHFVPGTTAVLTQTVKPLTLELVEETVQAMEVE
Briefly: Inhibition of MECL1 in human MOLT4 cells by ELISA. The class given is cell-based.

Data set [8] concerns the target Proteasome subunit beta type-2 (Mus musculus, UniProt Q9R1P3). Briefly: Inhibition of 20S proteosome beta 2 in mouse A20 cells by ELISA. The class given is cell-based.
Data set [9] concerns the target T6, Proteasome subunit beta type-8 (Mus musculus, UniProt P28063).
T6 sequence (P28063 whole entry): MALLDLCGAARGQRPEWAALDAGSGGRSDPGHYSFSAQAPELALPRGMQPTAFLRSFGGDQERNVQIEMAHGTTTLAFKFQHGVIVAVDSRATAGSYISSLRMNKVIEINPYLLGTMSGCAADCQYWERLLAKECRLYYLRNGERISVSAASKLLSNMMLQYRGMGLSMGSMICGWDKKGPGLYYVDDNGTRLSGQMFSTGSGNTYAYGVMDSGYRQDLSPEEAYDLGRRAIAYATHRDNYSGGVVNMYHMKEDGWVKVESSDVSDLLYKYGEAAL
The experiment in a line: Inhibition of LMP7 in mouse A20 cells by ELISA. The class given is cell-based. An outline of the steps: as §1

The target of data set [10] is T7, Proteasome subunit beta type-9 (Homo sapiens, UniProt P28065).
T7 sequence (P28065 whole entry): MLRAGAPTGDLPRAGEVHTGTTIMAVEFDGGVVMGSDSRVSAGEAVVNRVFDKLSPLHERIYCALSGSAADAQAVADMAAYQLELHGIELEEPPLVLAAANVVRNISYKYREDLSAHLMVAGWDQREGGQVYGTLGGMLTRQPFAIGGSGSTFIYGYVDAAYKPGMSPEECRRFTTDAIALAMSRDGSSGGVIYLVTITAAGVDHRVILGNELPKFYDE
The experiment in a line: Inhibition of LMP2 in human MOLT4 cells by ELISA. The class given is cell-based.

Data set [11] relates to PBMC. Briefly: Antiinflammatory activity in human PBMC assessed as reduction in LPS-stimulated TNF-alpha expression at 250 nM preincubated for 1 hr followed by LPS stimulation measured after 24 hrs by ELISA. Format: functional, cell-based. An outline of the steps:
as §2

In data set [12] the test system is PBMC. The experiment in a line: Antiinflammatory activity in human PBMC assessed as reduction in LPS-stimulated IL-6 expression at 250 nM preincubated for 1 hr followed by LPS stimulation measured after 24 hrs by ELISA. The class given is functional, cell-based. An outline of the steps:
as §2

Sequence of Proteasome subunit beta type-2 (Q9R1P3 whole entry): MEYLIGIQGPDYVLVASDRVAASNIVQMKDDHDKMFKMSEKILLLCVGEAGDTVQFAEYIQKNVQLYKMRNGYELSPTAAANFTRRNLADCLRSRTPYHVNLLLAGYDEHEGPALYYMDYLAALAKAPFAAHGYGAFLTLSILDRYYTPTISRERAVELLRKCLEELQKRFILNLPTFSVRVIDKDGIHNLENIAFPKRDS

What is called IC50 is the concentration at which inhibition is half-maximal. Low values mean greater potency, high ones weaker potency. As usually defined, the solubility is the dissolved amount per volume that the medium holds. The low end stands for little dissolved substance, the high end for much dissolved substance. Consider `Cc1ccc(CC[C@H](NC(=O)[C@H](Cc2ccccc2)NC(=O)[C@H](CC(C)C)NC(=O)CN2CCCCCC2)C(=O)[C@@]2(C)CO2)cc1`, for which the IC50 is 378 nM in data set [1]; 305 nM in data set [2]; > 25000 nM in [3]; 486 nM in [4]; 71 nM in [7]; 573 nM in data set [8]. Further, the IC50 in data set [9] was 1920 nM; in data set [10], > 25000 nM. The result in the data set on PBMC [5], in the data set on PBMC [11] and in the data set on PBMC [12] was inactive. The solubility at 24 h in data set [6] turned out to be 7 µg/mL (≈ 11.1 µM).

Take `COc1ccc([C@@H](O)[C@H](NC(=O)[C@H](C)NC(=O)CN2CCOCC2)C(=O)N[C@@H](CC2=CCCC2)C(=O)[C@@]2(C)CO2)cc1` [ZETOMIPZOMIB]: the IC50 in data set [1] was 483 nM; in [2] it was 522 nM; in [3] it was 179 nM; in data set [4], 688 nM; in [7], 623 nM; in [8] it was 857 nM. Further, the IC50 was 57 nM in [9] and 131 nM in data set [10]. Also, the outcome in the data set on PBMC [5], in the data set with PBMC [11] and in the data set on PBMC [12] was Active. Moreover, the solubility at 24 h in data set [6] stood at 7070 µg/mL (≈ 12100 µM).

Regarding `COc1ccc(C[C@H](NC(=O)[C@@H](C)NC(=O)[C@H]2CC[C@H](O)CC2)C(=O)N[C@@H](CC2=CCCC2)C(=O)[C@@]2(C)CO2)cc1`, the IC50 in data set [1] is 2650 nM; in data set [3], 3960 nM; in data set [4], 2670 nM; in [7] it was > 25000 nM; in data set [9], 374 nM; in data set [10], 1850 nM. The solubility at 24 h in [6] was 491 µg/mL (≈ 862 µM).
